From PubChem
RBBP9 inhibitor = blocks human serine hydrolase RBBP9; O75884; recombinant RBBP9, FP-Rh probe fluorescence polarization; inhibition, % at 7.94 µM; 220,000 tested, 0.2% active; AID 1515;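 active means inhibition above the campaign mean of all tested compounds plus 3 SD, cut at about 14% in these data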
Target sequence (O75884 whole entry, looked up): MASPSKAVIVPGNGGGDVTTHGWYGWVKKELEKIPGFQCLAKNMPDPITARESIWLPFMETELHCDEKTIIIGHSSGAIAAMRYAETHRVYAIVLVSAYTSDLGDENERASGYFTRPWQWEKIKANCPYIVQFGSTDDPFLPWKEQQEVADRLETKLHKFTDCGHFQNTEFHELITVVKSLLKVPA
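Material: RBBP9 protein. Amount: RBBP9 at 2.5 µM in dispensed solution, before mixing. Schedule: 30 min then 45 min, 25 °C. Medium: Tris buffer pH 8.0, NaCl, Pluronic. Measured by: fluorescence polarization. Measure: percent inhibition from mP, scaled between DMSO and no-protein wells. Replication: one well per compound.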
MBD2 DNA inh = inhibitors of human MBD2 binding to methylated oligonucleotide; TR-FRET; inhibition, % at 4.4 µM; 370,000 tested, 0.31% active; AID 686964; in the data active means inhibition above about 13%
ABHD5-PLIN5 inh = blocks binding of human ABHD5 to perilipin-5. Q00G26+Q8WTS1. inhibition, % at 4 µM. Split G. princeps luciferase complementation, luminescence, 4 h. AID 602281. 360,000 tested, 0.78% active;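 active means inhibition above the mean inhibition across every tested compound plus 3 SD, cut at about 22% in these data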
UHRF1 binding = UHRF1 methyl-DNA binding inhibition | Q96T88 | UHRF1 binding to methylated oligo, TR-FRET | inhibition, % at 4.4 µM | 370,000 tested, 0.75% active | AID 687016; in the data active means inhibition above about 21%;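 further: UHRF1 SRA domain binding a hemimethylated CpG hairpin DNA probe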
PRMT1 FP inh = blocks human protein arginine methyltransferase 1; Q99873; recombinant PRMT1, activity-based probe fluorescence polarization; inhibition, % at 2.79 µM; 370,000 tested, 1.3% active; AID 652257;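 active means inhibition above about 21% made by adding two undisclosed values, limit read from the data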
LEDGF integ inh = blocks HIV-1 LEDGF/p75-dependent DNA integration. TR-FRET IN-LEDGF/p75 DNA integration, Eu/Cy5. inhibition, % at 3.7 µM. 370,000 tested, 0.64% active. AID 743269;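 active means inhibition above the screen-wide mean plus 3 SD, cut at about 13% in these data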;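 further: signal is the Cy5 over europium emission ratio at 671 and 618 nm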
Numbers stand for hits; i = inactive; nt = no result shown. Hits are enriched below; roughly 3.1% of the tested compounds scored in any of these assays.

SMILES	RBBP9 inhibitor	MBD2 DNA inh	ABHD5-PLIN5 inh	UHRF1 binding	PRMT1 FP inh	LEDGF integ inh
COC(=O)c1ccc2nc(-c3ccc(Cl)cc3)c(Cc3cccc(Cl)c3)n2c1	nt	i	i	i	i	i
O=[N+]([O-])c1cc2cccnc2c2ncccc12	i	i	i	i	i	i
CC(=O)N1CC2(CC(c3ccccc3F)=NO2)CN1c1ccc(Cl)cc1 (configuration not stated)	nt	i	i	22	i	i
Cc1cccn2cc(-c3ccc(S(=O)(=O)N4CCCCC4)cc3)nc12	i	i	i	25	i	i
COc1ccc(CN(C(=O)c2cc(=O)c3ccccc3o2)C2CCS(=O)(=O)C2)cc1OC (configuration not stated)	nt	i	i	21.5	i	i
CN1CCN(c2ccc(S(=O)(=O)N3CCOCC3)cc2NC(=O)CC(C)(C)C)CC1	nt	i	i	61	i	i
Fc1cccc(Cc2c(-c3ccccc3)nc3ccc(Cl)cn23)c1	nt	i	i	i	i	i
COc1ccc(C2CC(=O)C(c3ccc(Cl)c(Cl)c3)=CN2Cc2ccccc2)cc1 (configuration not stated)	nt	i	nt	i	i	i
COc1ccc(N2CCN(C(=O)c3oc4ccccc4c3NC(=O)Cc3cccc(OC)c3)CC2)cc1	nt	i	i	23.7	i	i
O=[N+]([O-])c1ccc(-c2cnc(SC(c3ccccc3)c3ccccc3)[nH]2)cc1	i	i	i	45	i	i
CC(C)C[C@@H](CN1CCC[C@H]1CN1C(=O)C(=O)NC[C@@H]1Cc1ccccc1)N1C[C@H](Cc2ccc(O)cc2)N(CC2CCCCC2)C(=O)C1=O	nt	i	i	i	i	i
O=C(O)c1cccc(-c2ccc(/C=N/NC(=O)c3cccnc3)o2)c1	i	i	i	i	i	i
O=C(CCc1ccccc1)N[C@H]1[C@@H](OC(=O)c2cnccn2)CCC[C@]12C(=O)N(Cc1ccccc1)c1ccccc12	nt	i	nt	i	i	i
CCN=C1NC(CCc2ccccc2)C(C(=O)OC)=C(C)N1Cc1ccccc1C(F)(F)F (configuration not stated)	nt	i	nt	i	i	i
Cc1nc(Cl)c(C(=O)NC(C)(C)C)c(C)c1Cl	i	i	i	47.0	i	i
CC(C)(C)SCCNS(=O)(=O)c1ccc(F)cc1	i	i	i	24	i	i
Cc1ccc(N2C(=O)CC(NCC3CCCO3)C2=O)cc1 (configuration not stated)	i	i	i	i	45	i
Cc1nc2ccc(NC(=O)c3ccc(F)cc3F)cc2c(=O)[nH]1	nt	i	nt	i	i	i
COc1ccccc1/C=C\C=N\n1c(-c2ccc(Cl)cc2Cl)n[nH]c1=S	i	i	i	i	21.6	i
CCNC(=O)C1CCCN(C(=O)Cc2cccs2)CC1 (configuration not stated)	nt	i	i	24	i	i
CCOc1ccccc1-n1c(=S)sc2c(=O)n(-c3ccc(C)cc3)c(=S)[nH]c21	i	i	i	i	73.0	i
COCCN(C(=O)C1CCCC1)c1c(N)n(Cc2ccccc2)c(=O)[nH]c1=O	i	i	i	i	i	i
Cc1ccc(-n2c3c(c(=O)[nH]c2=O)C(NS(=O)(=O)c2ccc(Cl)cc2)(C(F)(F)F)C(=O)N3)cc1 (configuration not stated)	i	i	i	28.4	i	i
Cc1c(N2C(=O)/C(=C\c3ccc(N(C)C)cc3)N(C)C2=S)c(=O)n(-c2ccccc2)n1C	i	i	22.4	i	i	i
CCOC(=O)C1=NN(C(=O)Nc2ccc(OC)cc2)C2C(=O)N(c3cccc(C(F)(F)F)c3)C(=O)C12 (configuration not stated)	i	33	i	i	i	i
SMILES	RBBP9 inhibitor	MBD2 DNA inh	ABHD5-PLIN5 inh	UHRF1 binding	PRMT1 FP inh	LEDGF integ inh
COC(=O)C1=C(C)NC(=S)NC1c1ccc(Br)cc1 (configuration not stated)	nt	i	nt	i	i	i
CC1CCCC(NC(=O)COC(=O)c2ccc(S(=O)(=O)N3CCOCC3)cc2)C1C (configuration not stated)	i	i	i	21	i	i
O=C([C@@H]1C[C@H]1c1ccccc1)N1CC[C@H]2[C@H](CCCN2Cc2cc(F)cc(F)c2)C1	nt	i	nt	i	i	i
COc1ccc(-n2c(N)c(C(=O)NCc3ccco3)sc2=S)cc1	i	i	i	i	i	i
COc1ccccc1NS(=O)(=O)c1cccc(NC(=O)c2sc3ccccc3c2Cl)c1	i	i	i	25.9	i	i
c1cncc(-c2nc(NCCCn3ccnc3)c3ccccc3n2)c1	i	i	i	i	i	i
CNC(=O)CSc1nnc(-c2ccccc2)n1C	i	i	i	31	i	i
Cc1cccc(/C=N/n2c(-c3cc(-c4ccccc4)n[nH]3)n[nH]c2=S)c1	i	i	i	i	i	i
